Reference: ChEMBL document CHEMBL1124104, “(Acyloxy)benzophenones and (acyloxy)-4-pyrones. A new class of inhibitors of human neutrophil elastase” (J Med Chem, 1988)
One block for each molecule: values may come before it.

Assays:
Neutrophil elastase [1] = target: T1, Neutrophil elastase (Homo sapiens, UniProt P08246); assay: Inhibitory activity against human leukocyte elastase at 10e-7 M
T1 sequence (P08246 whole entry): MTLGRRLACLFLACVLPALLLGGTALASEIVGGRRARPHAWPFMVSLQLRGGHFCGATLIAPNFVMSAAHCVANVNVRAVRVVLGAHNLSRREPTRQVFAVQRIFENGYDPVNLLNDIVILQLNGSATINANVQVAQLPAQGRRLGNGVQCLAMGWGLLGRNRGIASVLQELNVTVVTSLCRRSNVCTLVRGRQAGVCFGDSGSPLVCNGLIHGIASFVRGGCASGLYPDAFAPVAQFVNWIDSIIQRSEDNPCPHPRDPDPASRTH

Neutrophil elastase [2] = target: T1, Neutrophil elastase; assay: Inhibitory activity against human leukocyte elastase; No inhibition at 1x10E-2 M
Outline: (§1)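 HLE activity followed as rise in absorbance at 410 nm from nitroanilide release; substrate (methoxysuccinyl)Ala-Ala-Pro-Val nitroanilide at 10⁻⁴ M. Run in 0.2 M Tris, pH 8.0, 30 °C. Inhibitors and substrate dissolved in DMSO, which made up 10% of the final medium. Enzyme titrated to give 0.12 OD unit/min per 10 mm path.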

[3] = target: T2, Neutrophil elastase (Homo sapiens) (UniProt P08246); assay: Inhibitory activity against [14C]elastin hydrolysis at 1 uM concentration and 2 hr.
T2 sequence (whole entry): T1 sequence (P08246 whole entry)
Outline: (§2)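 Elastase digestion of [¹⁴C]elastin, quantitated by radiolabel release (method of Bielefeld et al.). Substrate, inhibitor and elastase were all present for the whole run, and % inhibition was read at 1, 2 and 3 h.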

[4] = target: T2, Neutrophil elastase (Homo sapiens); assay: Inhibitory activity against [14C]-Elastin hydrolysis at 2 uM concentration and 3h.; outline: as §2
[5] = target: T2, Neutrophil elastase (Homo sapiens); assay: Inhibitory activity against [14C]-Elastin hydrolysis at 0.5 uM concentration and 2 hr.; outline: as §2
[6] = target: T2, Neutrophil elastase (Homo sapiens); assay: Inhibitory activity against [14C]elastin hydrolysis at 2 uM concentration and 1h.; outline: as §2
[7] = target: T2, Neutrophil elastase (Homo sapiens); assay: Inhibitory activity against [14C]elastin hydrolysis at 1 uM concentration and 3h.; outline: as §2
[8] = target: T2, Neutrophil elastase (Homo sapiens); assay: Inhibitory activity against [14C]elastin hydrolysis at 1 uM concentration and 1h.; outline: as §2
[9] = target: T2, Neutrophil elastase (Homo sapiens); assay: Inhibitory activity against [14C]-Elastin hydrolysis at 2 uM concentration and 2 hr.; outline: as §2
[10] = target: T2, Neutrophil elastase (Homo sapiens); assay: Inhibitory activity against [14C]elastin hydrolysis at 0.5 uM concentration and 1h.; outline: as §2
[11] = target: T2, Neutrophil elastase (Homo sapiens); assay: Inhibitory activity against [14C]elastin hydrolysis at 0.5 uM concentration and 3h.; outline: as §2
[12] = Inhibitory activity against Hog pancreatic elastase; A = Inactive at 10e-5 M; design: species or system Sus scrofa
[13] = Inhibitory activity against pancreatic elastase; A = Inactive at 10e-5 M
[14] = target: T2, Neutrophil elastase (Homo sapiens); assay: Inhibitory activity against [14C]elastin hydrolysis at 4 uM concentration and 3h.; outline: as §2
[15] = target: T2, Neutrophil elastase (Homo sapiens); assay: Inhibitory activity against [14C]elastin hydrolysis at 4 uM concentration and 2 hr.; outline: as §2
Neutrophil elastase [16] = target: T1, Neutrophil elastase; assay: Inhibitory activity against human leukocyte elastase at 10e-8 M
Neutrophil elastase [17] = target: T1, Neutrophil elastase; assay: Binding affinity towards human leukocyte elastase at 10e-7 M
[18] = target: T2, Neutrophil elastase (Homo sapiens); assay: Inhibitory activity against [14C]elastin hydrolysis at 4 uM concentration and 1h.; outline: as §2
Neutrophil elastase [19] = target: T1, Neutrophil elastase; assay: Inhibitory activity against human leukocyte elastase at 10e-6 M
Neutrophil elastase [20] = target: T1, Neutrophil elastase; assay: Inhibitory activity against human leukocyte elastase at 10e-4 M; outline: as §1
[21] = Inhibitory activity against Hog pancreatic elastase; IA = Inactive at 10e-5 M; design: species or system Sus scrofa
[22] = Inhibitory activity against pancreatic elastase; IA = Inactive at 10e-5 M
[23] = target: T2, Neutrophil elastase (Homo sapiens); assay: Inhibitory activity against [14C]elastin hydrolysis at 3 uM concentration and 2 hr.; outline: as §2
[24] = target: T2, Neutrophil elastase (Homo sapiens); assay: Inhibitory activity against [14C]elastin hydrolysis at 3 uM concentration and 1h.; outline: as §2
[25] = target: T2, Neutrophil elastase (Homo sapiens); assay: Inhibitory activity against [14C]-Elastin hydrolysis at 3 uM concentration and 3h.; outline: as §2
[26] = Inhibitory activity against Hog pancreatic elastase;IA = Inactive at 10e-5 M; design: species or system Sus scrofa
Neutrophil elastase [27] = target: T1, Neutrophil elastase; assay: Inhibitory activity against human leukocyte elastase at 10e-5 M; outline: as §1
Neutrophil elastase [28] = target: T1, Neutrophil elastase; assay: Inhibitory activity against human leukocyte elastase at 10e-9 M; outline: as §1

- IC50 (Neutrophil elastase [1]): 0.11 µM
Structure (SMILES): CCCCCCCCCCCCCCCC(=O)OCc1cc(=O)c(OC(=O)C(C)(C)C)co1

- IC50 (Neutrophil elastase [2]): No inhibition
Structure (SMILES): CC1C(=O)Oc2ccc(C(=O)c3ccccc3)cc21 (configuration not stated)

- IC50 (Neutrophil elastase [1]): 0.8 µM
Structure (SMILES): CC(C=O)Cc1cc(C(=O)c2ccccc2)ccc1OC(=O)C(C)(C)C (configuration not stated)

- inhibition [3]: 63%
- inhibition [4]: 76%
- inhibition [5]: 19%
- inhibition [6]: 81%
- inhibition [7]: 47%
- inhibition [8]: 45%
- inhibition [9]: 81%
- inhibition [10]: 20%
- inhibition [11]: 6%
Structure (SMILES): CC(C)(C)C(=O)Oc1ccc(C(=O)c2ccc(OC(=O)C(C)(C)C)cc2OC(=O)C(C)(C)C)cc1

- IC50 [12]: Not Active
- IC50 [13]: Not Active
- inhibition [3]: 5%
- inhibition [4]: 1%
- inhibition [14]: 54%
- inhibition [6]: 36%
- inhibition [15]: 80%
- inhibition [7]: -1%
- inhibition [8]: 25%
- inhibition [9]: 16%
- IC50 (Neutrophil elastase [16]): 0.027 µM
- Ki (Neutrophil elastase [17]): 0.07 µM
- inhibition [18]: 93%
Structure (SMILES): CC(C)(C)C(=O)Oc1ccc(C(=O)OCc2cc(=O)c(OC(=O)C(C)(C)C)co2)c(OC(=O)C(C)(C)C)c1

- IC50 (Neutrophil elastase [19]): 8 µM
Structure (SMILES): CC(C)(C)C(=O)Oc1ccccc1C(=O)c1ccccc1OC(=O)C(C)(C)C

- IC50 (Neutrophil elastase [20]): 100 µM
Structure (SMILES): CCCCCCCCCCCCCCCC(=O)OCc1cc(=O)c(O)co1

- IC50 (Neutrophil elastase [19]): 3 µM
Structure (SMILES): CC(C)(C)C(=O)Oc1ccc(C(OC(=O)CCC(=O)O)c2ccc(OC(=O)C(C)(C)C)cc2)cc1

- IC50 (Neutrophil elastase [2]): No inhibition
Structure (SMILES): CC1Cc2cc(C(=O)c3ccccc3)ccc2OC1=O (configuration not stated)

- IC50 (Neutrophil elastase [19]): 1.5 µM
Structure (SMILES): CCC(C)CC(=O)Oc1ccc(C(=O)c2ccc(OC(=O)CC(C)CC)cc2OC(=O)CC(C)CC)c(OC(=O)CC(C)CC)c1 (configuration not stated)

- IC50 [21]: Not Active
- IC50 (Neutrophil elastase [1]): 0.13 µM
- IC50 [22]: Not Active
Structure (SMILES): CCCCCC/C=C/CCCCCCCC(=O)OCc1cc(=O)c(OC(=O)C(C)(C)C)co1

- inhibition [4]: 9%
- inhibition [14]: 21%
- inhibition [6]: 57%
- inhibition [15]: 53%
- inhibition [9]: 21%
- inhibition [23]: 39%
- inhibition [24]: 67%
- inhibition [25]: 13%
- IC50 (Neutrophil elastase [1]): 0.1 µM
- inhibition [18]: 79%
- IC50 [22]: Not Active
- IC50 [26]: Not Active
Structure (SMILES): CCCCCCCCCCCCCCCCCC(=O)OCc1cc(=O)c(OC(=O)C(C)(C)C)co1

- IC50 (Neutrophil elastase [16]): 0.072 µM
Structure (SMILES): CCCCCCCCCCCCCCCCCC(=O)OCc1cc(=O)c(OC(=O)C(C)C)co1

- IC50 (Neutrophil elastase [1]): 0.13 µM
Structure (SMILES): CCCCCCCCCCCCCCCCCCCC(=O)OCc1cc(=O)c(OC(=O)C(C)(C)C)co1

- IC50 (Neutrophil elastase [27]): 20 µM
Structure (SMILES): O=C(c1ccccc1)c1ccc(OC(=O)C2CCCCC2)cc1

- IC50 (Neutrophil elastase [19]): 6.1 µM
Structure (SMILES): CCCCCCC/C=C/CCCCCCCCC(=O)Oc1coc(COC(=O)CCCCCCC/C=C/CCCCCCCC)cc1=O

- IC50 (Neutrophil elastase [27]): 16 µM
Structure (SMILES): CC(=O)Oc1ccc(C(=O)c2ccccc2)cc1

- inhibition [3]: 14%
- inhibition [4]: 8%
- inhibition [6]: 39%
- inhibition [8]: 29%
- inhibition [9]: 29%
- inhibition [23]: 40%
- inhibition [24]: 56%
- inhibition [25]: 29%
Structure (SMILES): CC(C)(C)C(=O)Oc1ccc(S(=O)(=O)c2ccc(OC(=O)C(C)(C)C)cc2)cc1

- IC50 (Neutrophil elastase [2]): No inhibition
Structure (SMILES): CC1(C)C(=O)Oc2ccc(C(=O)c3ccccc3)cc21

- IC50 (Neutrophil elastase [28]): 1.9 µM
Structure (SMILES): C=C(C)C(=O)Oc1ccc(C(=O)c2ccccc2)cc1

- IC50 (Neutrophil elastase [19]): 2.7 µM
Structure (SMILES): CC(C)(C)C(=O)Oc1ccc(C(=O)c2ccc(O)cc2)cc1

- IC50 (Neutrophil elastase [2]): No inhibition
Structure (SMILES): O=C1CCc2cc(C(=O)c3ccccc3)ccc2O1

- IC50 (Neutrophil elastase [19]): 5.4 µM
Structure (SMILES): CC(C)(C)C(=O)Oc1ccccc1C(=O)OCc1cc(=O)c(OC(=O)C(C)(C)C)co1

- IC50 (Neutrophil elastase [27]): 19 µM
Structure (SMILES): CC(=O)NC(C)(C)C(=O)Oc1ccc(C(=O)c2ccccc2)cc1

- IC50 (Neutrophil elastase [1]): 0.21 µM
Structure (SMILES): CCCCCCCC/C=C/CCCCCCCCCC(=O)OCc1cc(=O)c(OC(=O)C(C)(C)C)co1

- IC50 (Neutrophil elastase [19]): 1 µM
Structure (SMILES): CC(C)(C)C(=O)Oc1coc(COC(c2ccccc2)(c2ccccc2)c2ccccc2)cc1=O

- IC50 (Neutrophil elastase [27]): 43 µM
Structure (SMILES): CC(C)(C)C(=O)Oc1coc(COC2CCOCC2)cc1=O
